Experimental data from different studies.
Lines come from different studies, so protocols differ.
Target: Serine/threonine-protein kinase TBK1 (TBK1, Homo sapiens, UniProt Q9UHD2)

Cc1ccc(Nc2nccc(N(C)c3ccc4c(C)n(C)nc4c3)n2)cc1S(N)(=O)=O
inhibition (enzyme activity; inhibitor; 10 µM): 46%

COc1cc2ncnc(Nc3ccc(Oc4ccccc4)cc3C)c2cc1OC
inhibition (enzyme activity; inhibitor; 1 µM): 4%

O=C(NCCCC1CCCCC1)c1ccc(CNC(=O)c2cnn(-c3ccccc3)c2C(F)(F)F)cc1
remaining binding (cell-free assay; competition with immobilised ligand; 0.1 µM): 100%

C[S+]([O-])c1ccc(-c2nc(-c3ccncc3)c(-c3ccc(F)cc3)[nH]2)cc1 (stereo not drawn)
remaining signal (cell-free assay; 0.5 µM): 99.7%

NS(=O)(=O)c1ccc(CNc2nc(Nc3cccc(NC(=O)N4CCCC4)c3)ncc2Br)cc1
remaining activity (enzyme activity; inhibitor; radiometric; 1 µM): 1%

O=C(NS(=O)(=O)c1ccc(NCC2CCOCC2)c([N+](=O)[O-])c1)c1ccc(N2CCN(Cc3ccc(C(F)(F)F)cc3-c3ccc(Cl)cc3)CC2)cc1Oc1cnc2[nH]ccc2c1
remaining binding (cell-free assay; competition with immobilised ligand; 1 µM): 74%

Cc1cc(NC(=O)c2cccc3cc(-c4cccc5[nH]nc(N)c45)ccc23)ccc1F
activity vs control (enzyme activity; inhibitor; 0.1 µM): 109%

Cc1ccc(C(=O)NCc2ccsc2)cc1C#Cc1cn(C(C)C)c2ncnc(N)c12
activity vs control (enzyme activity; inhibitor; 1 µM): 87%

Cc1nn(CC(F)(F)F)cc1Nc1nccc(NCCCNC(=O)C2CCC2)n1
remaining activity (enzyme activity; inhibitor; radiometric; 1 µM): 61%

CNC(=O)c1cc(Oc2ccc(NC(=O)Nc3ccc(Cl)c(C(F)(F)F)c3)cc2)ccn1
inhibition (enzyme activity; inhibitor; 0.3 µM): 16%

COc1cc(Nc2c(C#N)cnc3cc(OCCCN4CCN(C)CC4)c(OC)cc23)c(Cl)cc1Cl
remaining signal (cell-free assay; 0.5 µM): 65.7%

Cc1nn(CC(F)(F)F)cc1Nc1nccc(NCCc2cnc[nH]2)n1
remaining activity (enzyme activity; inhibitor; radiometric; 1 µM): 87%

C[C@@H](c1cccc(C#N)c1)n1cc(Cl)cc(C(N)=O)c1=N
remaining binding (cell-free assay; competition with immobilised ligand; 1 µM): 89%

NS(=O)(=O)c1ccc(CNc2ccnc(Nc3cccc(CN4CCOCC4)c3)n2)cc1
remaining activity (enzyme activity; inhibitor; radiometric; 1 µM): 33%

CN(c1ncccc1CNc1nc(Nc2ccc3c(c2)CC(=O)N3)ncc1C(F)(F)F)S(C)(=O)=O
inhibition (enzyme activity; inhibitor; 1 µM): 73.7%

CCCS(=O)(=O)Nc1ccc(F)c(C(=O)c2c[nH]c3ncc(-c4ccc(Cl)cc4)cc23)c1F
inhibition (enzyme activity; inhibitor; 1 µM): < 10%

Cc1nn(CC(F)(F)F)cc1Nc1ncc(C2CC2)c(NCCCNC(=O)C2CCC2)n1
remaining activity (enzyme activity; inhibitor; radiometric; 1 µM): 4%

FC(F)(F)Oc1cccc(-c2cnc3ccc(-c4ccncc4)nn23)c1
activity vs control (enzyme activity; inhibitor; radiometric; 5 µM): 73%

Cc1noc([C@H]2C[C@@H](c3ccc(C(F)(F)F)cc3)CN(C(=O)N3CCS(=O)(=O)C3)C2)n1
remaining binding (cell-free assay; competition with immobilised ligand; 1 µM): 68%

CN(C)C1CCN(CC#Cc2nn(C3CCCC3)c3nc(NCc4ccccc4)ncc23)C1 (stereo not drawn)
inhibition (enzyme activity; inhibitor; FRET; 0.1 µM): 2%

Cc1nn(CC(F)(F)F)cc1Nc1ncc(C2CC2)c(NCc2ccc(S(N)(=O)=O)cc2)n1
remaining activity (enzyme activity; inhibitor; radiometric; 1 µM): 10%

CN(C)C(=O)Cn1cc(-c2nc([C@@](C)(c3ccc(-c4cnc(N)nc4)cc3)C3CC3)no2)cn1
remaining binding (cell-free assay; competition with immobilised ligand; 1 µM): 85%

COc1cccc2c(NCc3ccccc3)nc(-n3c(N)nc4ccccc43)nc12
inhibition (target engagement in cells; inhibitor; chemoproteomics; 20 mM): -11.4%

Cc1nn(CC(F)(F)F)cc1Nc1ncc(C2CC2)c(NCCc2c[nH]cn2)n1
remaining activity (enzyme activity; inhibitor; radiometric; 1 µM): 81%

CN1CCN(c2cnc3c(C4CCN(C(=O)c5ccc(OC(F)(F)F)cc5N)CC4)ncnc3c2)CC1
remaining binding (cell-free assay; competition with immobilised ligand; 1 µM): 61%

NS(=O)(=O)c1ccc(CNc2nc(Nc3cccc(CN4CCOCC4)c3)ncc2C2CC2)cc1
remaining activity (enzyme activity; inhibitor; radiometric; 1 µM): 10%

CN(C)C(=O)Cn1cc(-c2nc(C3(c4ccc(-c5cnc(N)nc5)cc4)CC3)no2)cn1
remaining binding (cell-free assay; competition with immobilised ligand; 1 µM): 87%

CCN(CC)CCNC(=O)c1c(C)[nH]c(/C=C2\C(=O)Nc3ccc(F)cc32)c1C
inhibition (enzyme activity; inhibitor; 10 µM): 88%

O=C(O)c1cc(-c2ccc(C3CCNCC3)cc2)c2ccc(-c3ccc(C(F)(F)F)cc3)cc2c1
remaining binding (cell-free assay; competition with immobilised ligand; 1 µM): 80%

CN1CC(Oc2cnc(C#N)cc2-c2ccn3nc(NC(=O)C4CC4)cc3c2)C1
inhibition (enzyme activity; inhibitor; 1 µM): 3%
